Data published in ChEMBL document CHEMBL1123924, “Structure-activity studies of antagonists of luteinizing hormone-releasing hormone with emphasis on the amino-terminal region” (1987).
Non-standard residues stand in square brackets, D forms with d. Residues, ends and D or L forms follow the SMILES beside them. d(hArg(Et2)) = CCN=C(NCC)NCCCC[C@@H](N)C(=O)O; dPhe(4-Cl) = N[C@H](Cc1ccc(Cl)cc1)C(=O)O; d2Nal = N[C@H](Cc1ccc2ccccc2c1)C(=O)O

Experiments:
Assay type in all cases: functional
Rattus norvegicus [1] = species on record: Rattus norvegicus; assay: Antiovulatory activity was expressed as the percentage of 8 rats blocked at a dose 1 ug.
Procedure, shortened: (§1)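 Sprague-Dawley rats given peptide by subcutaneous injection at noon on the day of proestrus, in 40% propane-1,2-diol–0.9% saline vehicle. Oviducts examined for ova the following day.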

Rattus norvegicus [2] = species on record: Rattus norvegicus; assay: Antiovulatory activity was expressed as the percentage of 10 rats blocked at a dose 3 ug.; procedure, shortened: as §1
Rattus norvegicus [3] = species on record: Rattus norvegicus; assay: Antiovulatory activity was expressed as the percentage of 9 rats blocked at a dose 1 ug.; procedure, shortened: as §1
Rattus norvegicus [4] = species on record: Rattus norvegicus; assay: Antiovulatory activity was expressed as the percentage of 8 rats blocked at a dose 7.5 ug.; procedure, shortened: as §1
Rattus norvegicus [5] = species on record: Rattus norvegicus; assay: Antiovulatory activity was expressed as the percentage of 16 rats blocked at a dose 1 ug.; procedure, shortened: as §1
Rattus norvegicus [6] = species on record: Rattus norvegicus; assay: Antiovulatory activity was expressed as the percentage of 7 rats blocked at a dose 3 ug.; procedure, shortened: as §1
Rattus norvegicus [7] = species on record: Rattus norvegicus; assay: Antiovulatory activity was expressed as the percentage of 8 rats blocked at a dose 3 ug.; procedure, shortened: as §1
Rattus norvegicus [8] = species on record: Rattus norvegicus; assay: Antiovulatory activity was expressed as the percentage of 9 rats blocked at a dose 3 ug.; procedure, shortened: as §1
Rattus norvegicus [9] = species on record: Rattus norvegicus; assay: Antiovulatory activity was expressed as the percentage of 10 rats blocked at a dose 0.5 ug.; procedure, shortened: as §1
Rattus norvegicus [10] = species on record: Rattus norvegicus; assay: Antiovulatory activity was expressed as the percentage of 9 rats blocked at a dose 7.5 ug.; procedure, shortened: as §1
Rattus norvegicus [11] = species on record: Rattus norvegicus; assay: Antiovulatory activity was expressed as the percentage of 10 rats blocked at a dose 1 ug.; procedure, shortened: as §1

CCNC(=NCCCC[C@@H](NC(=O)[C@H](Cc1ccc(O)cc1)NC(=O)[C@H](CO)NC(=O)[C@@H](Cc1c[nH]c2ccccc12)NC(=O)[C@@H](Cc1ccc(Cl)cc1)NC(=O)[C@@H](Cc1ccc2ccccc2c1)NC(C)=O)C(=O)N[C@@H](Cc1ccccc1)C(=O)N[C@@H](CCCN=C(N)N)C(=O)N1CCC[C@H]1C(=O)N[C@H](C)C(N)=O)NCC (Ac-[d2Nal][dPhe(4-Cl)][dW]SY[d(hArg(Et2))]FRP[dA]-NH2)
Antiovulatory activity (Rattus norvegicus [1]): 63%

CC(=O)N[C@H](Cc1ccc2ccccc2c1)C(=O)N[C@H](Cc1ccc2ccccc2c1)C(=O)N[C@H](Cc1ccccc1)C(=O)N[C@@H](CO)C(=O)N[C@@H](Cc1ccc(O)cc1)C(=O)N[C@H](CCCN=C(N)N)C(=O)N[C@@H](Cc1ccccc1)C(=O)N[C@@H](CCCN=C(N)N)C(=O)N1CCC[C@H]1C(=O)N[C@H](C)C(N)=O
Antiovulatory activity (Rattus norvegicus [2]): 100%

CC(=O)N[C@H](Cc1ccc2ccccc2c1)C(=O)N[C@H](Cc1ccccc1)C(=O)N[C@H](Cc1ccc(O)cc1)C(=O)N[C@@H](CO)C(=O)N[C@@H](Cc1ccc(O)cc1)C(=O)N[C@H](CCCN=C(N)N)C(=O)N[C@@H](Cc1ccccc1)C(=O)N[C@@H](CCCN=C(N)N)C(=O)N1CCC[C@H]1C(=O)N[C@H](C)C(N)=O
Antiovulatory activity (Rattus norvegicus [3]): 0%

CC(=O)N[C@H](Cc1ccc2ccccc2c1)C(=O)N[C@H](Cc1ccc2ccccc2c1)C(=O)N[C@H](Cc1c[nH]cn1)C(=O)N[C@@H](CO)C(=O)N[C@@H](Cc1ccc(O)cc1)C(=O)N[C@H](CCCN=C(N)N)C(=O)N[C@@H](Cc1ccccc1)C(=O)N[C@@H](CCCN=C(N)N)C(=O)N1CCC[C@H]1C(=O)N[C@H](C)C(N)=O
Antiovulatory activity (Rattus norvegicus [2]): 0%

CC(=O)N[C@H](Cc1ccc(Cl)cc1)C(=O)N[C@H](Cc1ccc(Cl)cc1)C(=O)N[C@H](Cc1c[nH]c2ccccc12)C(=O)N[C@@H](CO)C(=O)N[C@@H](Cc1ccc(O)cc1)C(=O)N[C@H](Cc1ccc2ccccc2c1)C(=O)N[C@@H](Cc1ccccc1)C(=O)N[C@@H](CCCN=C(N)N)C(=O)N1CCC[C@H]1C(=O)N[C@H](C)C(N)=O
Antiovulatory activity (Rattus norvegicus [4]): 0%

CC(=O)N[C@H](Cc1ccc2ccccc2c1)C(=O)N[C@H](Cc1ccc(O)cc1)C(=O)N[C@H](Cc1ccccc1)C(=O)N[C@@H](CO)C(=O)N[C@@H](Cc1ccc(O)cc1)C(=O)N[C@H](CCCN=C(N)N)C(=O)N[C@@H](Cc1ccccc1)C(=O)N[C@@H](CCCN=C(N)N)C(=O)N1CCC[C@H]1C(=O)N[C@H](C)C(N)=O
Antiovulatory activity (Rattus norvegicus [5]): 0% | Antiovulatory activity (Rattus norvegicus [6]): 14%

CC(=O)N[C@H](Cc1ccc2ccccc2c1)C(=O)N[C@H](Cc1ccc(Cl)cc1)C(=O)N[C@H](Cc1ccc(Cl)cc1)C(=O)N[C@@H](CO)C(=O)N[C@@H](Cc1ccc(O)cc1)C(=O)N[C@H](CCCN=C(N)N)C(=O)N[C@@H](Cc1ccccc1)C(=O)N[C@@H](CCCN=C(N)N)C(=O)N1CCC[C@H]1C(=O)N[C@H](C)C(N)=O
Antiovulatory activity (Rattus norvegicus [1]): 0% | Antiovulatory activity (Rattus norvegicus [7]): 63%

CC(=O)N[C@H](Cc1ccc(Cl)cc1)C(=O)N[C@H](Cc1ccccc1)C(=O)N[C@H](Cc1ccccc1)C(=O)N[C@@H](CO)C(=O)N[C@@H](Cc1ccc(O)cc1)C(=O)N[C@H](CCCN=C(N)N)C(=O)N[C@@H](Cc1ccccc1)C(=O)N[C@@H](CCCN=C(N)N)C(=O)N1CCC[C@H]1C(=O)N[C@H](C)C(N)=O
Antiovulatory activity (Rattus norvegicus [7]): 63%

CC(=O)N[C@H](Cc1ccc2ccccc2c1)C(=O)N[C@H](Cc1ccc2ccccc2c1)C(=O)N[C@H](Cc1ccc2ccccc2c1)C(=O)N[C@@H](CO)C(=O)N[C@@H](Cc1ccc(O)cc1)C(=O)N[C@H](CCCN=C(N)N)C(=O)N[C@@H](Cc1ccccc1)C(=O)N[C@@H](CCCN=C(N)N)C(=O)N1CCC[C@H]1C(=O)N[C@H](C)C(N)=O
Antiovulatory activity (Rattus norvegicus [8]): 15%

CC(=O)N[C@H](Cc1ccc2ccccc2c1)C(=O)N[C@H](Cc1ccccc1)C(=O)N[C@H](Cc1ccccc1)C(=O)N[C@@H](CO)C(=O)N[C@@H](Cc1ccc(O)cc1)C(=O)N[C@H](CCCN=C(N)N)C(=O)N[C@@H](CC1CCCCC1)C(=O)N[C@@H](CCCN=C(N)N)C(=O)N1CCC[C@H]1C(=O)N[C@H](C)C(N)=O
Antiovulatory activity (Rattus norvegicus [9]): 80%

CC(=O)N[C@H](Cc1ccc2ccccc2c1)C(=O)N[C@H](Cc1ccc(O)cc1)C(=O)N[C@H](Cc1ccc(O)cc1)C(=O)N[C@@H](CO)C(=O)N[C@@H](Cc1ccc(O)cc1)C(=O)N[C@H](CCCN=C(N)N)C(=O)N[C@@H](Cc1ccccc1)C(=O)N[C@@H](CCCN=C(N)N)C(=O)N1CCC[C@H]1C(=O)N[C@H](C)C(N)=O
Antiovulatory activity (Rattus norvegicus [1]): 0%

CC(=O)N[C@H](Cc1ccc2ccccc2c1)C(=O)N[C@H](Cc1ccc2ccccc2c1)C(=O)N[C@H](Cc1c(F)c(F)c(F)c(F)c1F)C(=O)N[C@@H](CO)C(=O)N[C@@H](Cc1ccc(O)cc1)C(=O)N[C@H](CCCN=C(N)N)C(=O)N[C@@H](Cc1ccccc1)C(=O)N[C@@H](CCCN=C(N)N)C(=O)N1CCC[C@H]1C(=O)N[C@H](C)C(N)=O
Antiovulatory activity (Rattus norvegicus [10]): 0%

CC(=O)N[C@H](Cc1c[nH]c2ccccc12)C(=O)N[C@H](Cc1ccccc1)C(=O)N[C@H](Cc1ccccc1)C(=O)N[C@@H](CO)C(=O)N[C@@H](Cc1ccc(O)cc1)C(=O)N[C@H](CCCN=C(N)N)C(=O)N[C@@H](Cc1ccccc1)C(=O)N[C@@H](CCCN=C(N)N)C(=O)N1CCC[C@H]1C(=O)N[C@H](C)C(N)=O
Antiovulatory activity (Rattus norvegicus [2]): 0%

CC(=O)N[C@H](Cc1ccc2ccccc2c1)C(=O)N[C@H](Cc1ccc(Cl)cc1)C(=O)N[C@H](Cc1ccccc1)C(=O)N[C@@H](CO)C(=O)N[C@@H](Cc1ccc(O)cc1)C(=O)N[C@H](CCCN=C(N)N)C(=O)N[C@@H](Cc1ccccc1)C(=O)N[C@@H](CCCN=C(N)N)C(=O)N1CCC[C@H]1C(=O)N[C@H](C)C(N)=O
Antiovulatory activity (Rattus norvegicus [3]): 56% | Antiovulatory activity (Rattus norvegicus [9]): 10%

CC(=O)N[C@H](Cc1ccccc1)C(=O)N[C@H](Cc1ccccc1)C(=O)N[C@H](Cc1ccccc1)C(=O)N[C@@H](CO)C(=O)N[C@@H](Cc1ccc(O)cc1)C(=O)N[C@H](CCCN=C(N)N)C(=O)N[C@@H](Cc1ccccc1)C(=O)N[C@@H](CCCN=C(N)N)C(=O)N1CCC[C@H]1C(=O)N[C@H](C)C(N)=O
Antiovulatory activity (Rattus norvegicus [7]): 0%

CC(=O)N[C@H](Cc1ccc(Cl)cc1)C(=O)N[C@H](Cc1ccc(Cl)cc1)C(=O)N[C@H](Cc1c[nH]c2ccccc12)C(=O)N[C@@H](CO)C(=O)N[C@@H](Cc1ccc(O)cc1)C(=O)N[C@H](Cc1ccccc1)C(=O)N[C@@H](Cc1ccccc1)C(=O)N[C@@H](CCCN=C(N)N)C(=O)N1CCC[C@H]1C(=O)N[C@H](C)C(N)=O
Antiovulatory activity (Rattus norvegicus [4]): 8%

CC(=O)N[C@H](Cc1ccc(Cl)cc1)C(=O)N[C@H](Cc1ccc(Cl)cc1)C(=O)N[C@H](Cc1c[nH]c2ccccc12)C(=O)N[C@@H](CO)C(=O)N[C@@H](Cc1ccc(O)cc1)C(=O)N[C@H](CCCN=C(N)N)C(=O)N[C@@H](Cc1ccccc1)C(=O)N[C@@H](CCCN=C(N)N)C(=O)N1CCC[C@H]1C(=O)N[C@H](C)C(N)=O (HELM PEPTIDE1{[ac].[O=C([C@@H](Cc1ccc(Cl)cc1)N[*:1])[*:2]].[O=C([C@@H](Cc1ccc(Cl)cc1)N[*:1])[*:2]].[dW].S.Y.[dR].F.R.P.[dA].[am]}$$$$V2.0)
Antiovulatory activity (Rattus norvegicus [11]): 70% | Antiovulatory activity (Rattus norvegicus [2]): 100%
